Data on 3 compounds can be found in ChEMBL document CHEMBL4715682, “Potent trifluoromethoxy, trifluoromethylsulfonyl, trifluoromethylthio and pentafluorosulfanyl containing (1,3,4-oxadiazol-2-yl)benzamides against drug-resistant Gram-positive bacteria” (RSC Med Chem, 2020).

≈ marks a conversion by molar mass, not a printed value. Calls of active or inactive are those of the source. Bounds are passed on as bounds.

Format in all cases: functional
For assay [1], the system named is Staphylococcus aureus. The assay can be described thus: Antibacterial activity against methicillin-resistant Staphylococcus aureus ATCC 33592 assessed as inhibition of visible bacterial growth incubated for 18 to 20 hrs by CLSI method. As to conditions: time 18-20 hrs. The method, boiled down:
(§1)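 CLSI broth microdilution. Strains grown aerobically overnight on tryptic soy agar at 37 °C, adjusted to 0.5 McFarland and diluted in cation-adjusted Mueller–Hinton broth to about 5×10^5 CFU/mL. Compounds and control drugs serially diluted across the plate. Incubated aerobically at 37 °C for 18-20 h. MIC is the lowest concentration with no visible growth.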

The test system of assay [2] is Staphylococcus aureus. The assay can be described thus: Antibacterial activity against Staphylococcus aureus ATCC 25923 assessed as inhibition of visible bacterial growth incubated for 18 to 20 hrs by CLSI method. As to conditions: time 18-20 hrs. The method, boiled down: as §1
The test system of assay [3] is Staphylococcus aureus. The assay can be described thus: Antibacterial activity against methicillin-resistant Staphylococcus aureus USA400 infected in mouse J774 cells assessed as log reduction in intracellular growth at 8 ug/ml incubated for 18 to 22 hrs. As to conditions: dose 8.0 µg/ml, time 18-22 hrs. An outline of the steps: (§2)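 J774 murine macrophages grown in DMEM with 10% FBS at 37 °C, 5% CO2. Cells infected with MRSA USA400 at MOI about 10:1 for 1 h, then washed with gentamicin to remove extracellular bacteria. Agents added at 8 or 16 μg/mL in triplicate, with DMSO vehicle control, for 24 h. Cells lysed with 0.1% Triton-X, lysates plated on tryptic soy agar, and CFU counted after 18-22 h at 37 °C. Analysed by two-way ANOVA with Dunnett's test.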

The next assay deals with Listeria monocytogenes. The assay can be described thus: Antibacterial activity against Listeria monocytogenes ATCC 19111 assessed as inhibition of visible bacterial growth incubated for 18 to 20 hrs by CLSI method. As to conditions: time 18-20 hrs. An outline of the steps: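 Broth microdilution per CLSI. Strains grown aerobically overnight on TSA at 37 °C, suspended to 0.5 McFarland, diluted in CAMHB to about 5×10^5 CFU/mL. Agents serially diluted across plate; aerobic incubation 37 °C for 18-20 h. MIC = lowest concentration completely preventing visible growth.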

Assay [4] deals with Streptococcus pneumoniae. In words: Antibacterial activity against […] Streptococcus pneumoniae ATCC 700677 assessed as inhibition of visible bacterial growth incubated for 18 to 20 hrs by CLSI method. As to conditions: time 18-20 hrs. The method, boiled down: as §1
In assay [5] the test system is Enterococcus faecalis. The assay can be described thus: Antibacterial activity against vancomycin- resistant Enterococcus faecalis ATCC 51299 assessed as inhibition of visible bacterial growth incubated for 18 to 20 hrs by CLSI method. The note with it: time 18-20 hrs. The method, boiled down: as §1
The subject of assay [6] is Enterococcus faecalis. The assay can be described thus: Antibacterial activity against vancomycin- resistant Enterococcus faecalis ATCC 700221 assessed as inhibition of visible bacterial growth incubated for 18 to 20 hrs by CLSI method. As to conditions: time 18-20 hrs. The method, boiled down:
as §1

Assay [7] concerns Staphylococcus aureus. In words: Antibacterial activity against methicillin-resistant Staphylococcus aureus USA400 infected in mouse J774 cells assessed as log reduction in intracellular growth at 16 ug/ml incubated for 18 to 22 hrs. As to conditions: dose 16.0 µg/ml, time 18-22 hrs. The method, boiled down:
as §2

Assay [8] relates to Streptococcus pneumoniae. In words: Antibacterial activity against cephalosporin-resistant Streptococcus pneumoniae ATCC 51916 assessed as inhibition of visible bacterial growth incubated for 18 to 20 hrs by CLSI method. As to conditions: time 18-20 hrs. An outline of the steps: as §1
Assay [9] has as its system Staphylococcus aureus. The assay can be described thus: Antibacterial activity against methicillin-resistant Staphylococcus aureus NRS484 assessed as inhibition of visible bacterial growth incubated for 18 to 20 hrs by CLSI method. As to conditions: time 18-20 hrs. An outline of the steps:
as §1

Assay [10] relates to Staphylococcus aureus. In words: Bactericidal activity against methicillin-resistant Staphylococcus aureus ATCC 33592 assessed as reduction in bacterial growth incubated for 18 hrs by CLSI method.

As usually defined, the MIC is the lowest concentration found to suppress growth. As for `O=C(Nc1nnc(-c2cccs2)o1)c1ccc(OC(F)F)cc1`, the MIC in the assay with Staphylococcus aureus [1] and in the assay with Staphylococcus aureus [2] was 32 µg/mL (≈ 94.9 µM) each time.

The term MBC denotes the smallest concentration meeting the test's criterion for killing. As to `CN[C@H](CC(C)C)C(=O)N[C@H]1C(=O)N[C@@H](CC(N)=O)C(=O)N[C@H]2C(=O)N[C@H]3C(=O)N[C@H](C(=O)N[C@H](C(=O)O)c4cc(O)cc(O)c4-c4cc3ccc4O)[C@H](O)c3ccc(c(Cl)c3)Oc3cc2cc(c3O[C@@H]2O[C@H](CO)[C@@H](O)[C@H](O)[C@H]2O[C@H]2C[C@](C)(N)[C@H](O)[C@H](C)O2)Oc2ccc(cc2Cl)[C@H]1O` [VANCOMYCIN], the result with Staphylococcus aureus [3] and with Staphylococcus aureus [7] was inactive. The MIC is 0.5 µg/mL (≈ 0.345 µM) with Listeria monocytogenes; 1 µg/mL (≈ 0.69 µM) in the assay with Streptococcus pneumoniae [4]; 32 µg/mL (≈ 22.1 µM) in the assay on Enterococcus faecalis [5]; greater than 64 µg/mL in the assay with Enterococcus faecalis [6]; 0.5 µg/mL (≈ 0.345 µM) with Streptococcus pneumoniae [8]; greater than 2 µg/mL with Staphylococcus aureus [9]. In addition, the MBC in the assay on Staphylococcus aureus [10] worked out at 1 µg/mL (≈ 0.69 µM).

Consider `O=C(Nc1nnc(-c2cccs2)o1)c1ccc(F)cc1`, for which the MIC with Staphylococcus aureus [1] and in the assay on Staphylococcus aureus [2] was 32 µg/mL (≈ 111 µM) each time.
